In experiment [1] the target is Phosphorylase kinase (Homo sapiens) (UniProt P15735+P46020+P46019+Q93100+Q16816). Kind of experiment: Inhibition of recombinant PHK (unknown origin) assessed as residual activity using [gamma-33P]ATP as substrate at 1 uM. The class given is protein-complex assay. In a few lines:
(§1)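 Selectivity panel run under previously published conditions. Screened at 1 μM in duplicate. Reactions started with [γ-33P]ATP (800 cpm/pmol) at 5, 20 or 50 μM, chosen to be at or below each enzyme's ATP Km. Stopped with phosphoric acid, spotted onto P81 filters. Result expressed as residual kinase activity.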

For experiment [2], the target named is Serine/threonine-protein kinase 3 (Homo sapiens) (UniProt Q13188). The experiment can be described thus: Inhibition of recombinant MST2 (unknown origin) assessed as residual activity using [gamma-33P]ATP as substrate at 1 uM. In a few lines:
as §1

Experiment [3] deals with MAP kinase-interacting serine/threonine-protein kinase 2 (Homo sapiens) (UniProt Q9HBH9). The experiment can be described thus: Inhibition of recombinant MNK2 (unknown origin) assessed as residual activity using [gamma-33P]ATP as substrate at 1 uM. In a few lines:
as §1

Experiment [4] concerns the target Dual specificity mitogen-activated protein kinase kinase 6 (Homo sapiens) (UniProt P52564). Kind of experiment: Inhibition of recombinant MKK6 (unknown origin) assessed as residual activity using [gamma-33P]ATP as substrate at 1 uM. A digest of the protocol:
as §1

In experiment [5] the target is Mitogen-activated protein kinase kinase kinase 1 (Homo sapiens) (UniProt Q13233). The experiment can be described thus: Inhibition of recombinant MEKK1 (unknown origin) assessed as residual activity using [gamma-33P]ATP as substrate at 1 uM. In a few lines: as §1
Chain of Mitogen-activated protein kinase kinase kinase 1 (Homo sapiens) (Q13233 whole entry): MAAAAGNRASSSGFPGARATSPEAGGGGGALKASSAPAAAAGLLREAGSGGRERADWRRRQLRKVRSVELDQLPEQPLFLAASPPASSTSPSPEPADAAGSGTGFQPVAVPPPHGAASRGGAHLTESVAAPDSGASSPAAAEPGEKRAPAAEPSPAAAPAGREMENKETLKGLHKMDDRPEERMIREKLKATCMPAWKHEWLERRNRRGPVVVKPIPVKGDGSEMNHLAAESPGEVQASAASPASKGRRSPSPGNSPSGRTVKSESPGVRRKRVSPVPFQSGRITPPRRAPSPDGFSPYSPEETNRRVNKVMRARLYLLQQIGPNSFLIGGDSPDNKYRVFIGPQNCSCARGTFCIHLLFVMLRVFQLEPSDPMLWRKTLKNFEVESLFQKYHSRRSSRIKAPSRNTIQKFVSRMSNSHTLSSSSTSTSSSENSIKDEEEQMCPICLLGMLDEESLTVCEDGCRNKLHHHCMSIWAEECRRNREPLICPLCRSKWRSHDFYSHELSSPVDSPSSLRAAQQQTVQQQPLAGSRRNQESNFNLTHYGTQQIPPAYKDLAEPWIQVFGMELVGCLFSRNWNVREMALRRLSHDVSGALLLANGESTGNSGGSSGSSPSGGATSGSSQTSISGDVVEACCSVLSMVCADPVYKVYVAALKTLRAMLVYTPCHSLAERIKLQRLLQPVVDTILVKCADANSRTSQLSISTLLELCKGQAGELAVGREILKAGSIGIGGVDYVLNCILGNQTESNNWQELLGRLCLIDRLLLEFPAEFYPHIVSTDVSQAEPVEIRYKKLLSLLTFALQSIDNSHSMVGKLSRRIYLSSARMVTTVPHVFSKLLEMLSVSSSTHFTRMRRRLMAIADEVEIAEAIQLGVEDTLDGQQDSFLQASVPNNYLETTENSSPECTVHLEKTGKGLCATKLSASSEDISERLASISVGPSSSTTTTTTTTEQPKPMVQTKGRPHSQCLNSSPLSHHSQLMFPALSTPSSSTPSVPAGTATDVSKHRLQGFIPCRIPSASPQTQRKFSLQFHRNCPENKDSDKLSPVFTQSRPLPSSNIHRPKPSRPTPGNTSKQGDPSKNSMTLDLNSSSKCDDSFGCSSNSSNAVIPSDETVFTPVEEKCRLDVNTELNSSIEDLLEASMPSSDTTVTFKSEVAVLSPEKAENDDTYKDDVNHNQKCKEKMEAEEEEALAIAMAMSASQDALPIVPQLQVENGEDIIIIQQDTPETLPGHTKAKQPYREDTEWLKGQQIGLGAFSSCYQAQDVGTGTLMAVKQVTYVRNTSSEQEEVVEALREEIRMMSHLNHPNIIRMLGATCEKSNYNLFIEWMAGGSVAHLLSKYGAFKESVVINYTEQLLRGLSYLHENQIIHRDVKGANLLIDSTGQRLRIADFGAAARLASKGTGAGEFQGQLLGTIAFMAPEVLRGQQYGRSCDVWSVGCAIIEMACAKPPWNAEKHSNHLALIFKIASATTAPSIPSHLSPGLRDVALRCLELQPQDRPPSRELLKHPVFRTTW
The target in experiment [6] is MAP kinase-activated protein kinase 3 (Homo sapiens) (UniProt Q16644). Kind of experiment: Inhibition of recombinant MAPKAPK3 (unknown origin) assessed as residual activity using [gamma-33P]ATP as substrate at 1 uM. A digest of the protocol:
as §1

For experiment [7], the target named is Mitogen-activated protein kinase 10 (Homo sapiens) (UniProt P53779). The experiment can be described thus: Inhibition of recombinant JNK3 (unknown origin) assessed as residual activity using [gamma-33P]ATP as substrate at 1 uM. A digest of the protocol: as §1
Chain of Mitogen-activated protein kinase 10 (Homo sapiens) (P53779 whole entry): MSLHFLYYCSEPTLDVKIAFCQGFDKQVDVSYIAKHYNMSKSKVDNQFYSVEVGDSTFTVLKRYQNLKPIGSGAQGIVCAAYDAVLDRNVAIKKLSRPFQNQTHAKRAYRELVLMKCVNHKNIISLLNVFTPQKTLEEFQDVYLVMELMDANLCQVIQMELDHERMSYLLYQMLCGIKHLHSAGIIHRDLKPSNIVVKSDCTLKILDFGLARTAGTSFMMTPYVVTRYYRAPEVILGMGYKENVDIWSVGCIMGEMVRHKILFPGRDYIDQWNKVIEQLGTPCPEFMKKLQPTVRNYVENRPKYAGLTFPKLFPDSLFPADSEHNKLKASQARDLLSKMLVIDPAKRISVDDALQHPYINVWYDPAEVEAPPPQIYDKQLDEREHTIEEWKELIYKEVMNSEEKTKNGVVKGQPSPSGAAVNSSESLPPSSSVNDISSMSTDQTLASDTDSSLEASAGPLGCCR
Experiment [8] has as its target Insulin-like growth factor 1 receptor (Homo sapiens) (UniProt P08069). The experiment can be described thus: Inhibition of recombinant IGF-1R (unknown origin) assessed as residual activity using [gamma-33P]ATP as substrate at 1 uM. In a few lines:
(§2)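 Recombinant kinase panel screened at 1 µM in duplicate. Reactions started with [γ-33P]ATP (800 cpm/pmol) at 5, 20 or 50 µM, chosen to sit at or below each enzyme's ATP Km. Stopped with phosphoric acid and spotted onto P81 filters. Result given as residual kinase activity.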

Experiment [9] has as its target Homeodomain-interacting protein kinase 1 (Homo sapiens) (UniProt Q86Z02). The experiment can be described thus: Inhibition of recombinant HIPK1 (unknown origin) assessed as residual activity using [gamma-33P]ATP as substrate at 1 uM. In a few lines: as §2
Experiment [10] concerns the target Mitogen-activated protein kinase 1 (Homo sapiens) (UniProt P28482). Kind of experiment: Inhibition of recombinant ERK2 (unknown origin) assessed as residual activity using [gamma-33P]ATP as substrate at 1 uM. In a few lines: as §2
Experiment [11] addresses Dual specificity protein kinase TTK (Homo sapiens) (UniProt P33981). The experiment can be described thus: Inhibition of recombinant TTK (unknown origin) assessed as residual activity using [gamma-33P]ATP as substrate at 1 uM. A digest of the protocol:
(§3)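 Kinase panel screen with each compound at 1 µM, in duplicate. Reactions were started with [γ-33P]ATP (800 cpm/pmol) at 5, 20 or 50 µM, chosen per enzyme to be at or below its ATP Km. Reactions were stopped with phosphoric acid and spotted onto P81 filters. Results are given as residual kinase activity.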

Experiment [12] deals with Mitogen-activated protein kinase kinase kinase 7 (Homo sapiens) (UniProt O43318). The experiment can be described thus: Inhibition of recombinant TAK1 (unknown origin) assessed as residual activity using [gamma-33P]ATP as substrate at 1 uM. A digest of the protocol: as §3
The target of experiment [13] is Serine/threonine-protein kinase 33 (Homo sapiens) (UniProt Q9BYT3). The experiment can be described thus: Inhibition of recombinant STK33 (unknown origin) assessed as residual activity using [gamma-33P]ATP as substrate at 1 uM. A digest of the protocol:
as §3

In experiment [14] the target is RAC-beta serine/threonine-protein kinase (Homo sapiens) (UniProt P31751). Kind of experiment: Inhibition of recombinant PKB beta (unknown origin) assessed as residual activity using [gamma-33P]ATP as substrate at 1 uM. In a few lines:
as §1

The target in experiment [15] is Eukaryotic elongation factor 2 kinase (Homo sapiens) (UniProt O00418). Kind of experiment: Inhibition of recombinant EF2K (unknown origin) assessed as residual activity using [gamma-33P]ATP as substrate at 1 uM. In a few lines: as §2
The target in experiment [16] is Death-associated protein kinase 1 (Homo sapiens) (UniProt P53355). The experiment can be described thus: Inhibition of recombinant DAPK1 (unknown origin) assessed as residual activity using [gamma-33P]ATP as substrate at 1 uM. In a few lines: as §2
Experiment [17] has as its target Tyrosine-protein kinase BTK (Homo sapiens) (UniProt Q06187). The experiment can be described thus: Inhibition of recombinant BTK (unknown origin) assessed as residual activity using [gamma-33P]ATP as substrate at 1 uM. A digest of the protocol: as §2
The test system of experiment [18] is MCF7. The experiment can be described thus: Ratio of roscovitine IC50 to compound IC50 for human MCF7 cells after 72 hrs by calcien AM dye based fluorescence analysis. The format is functional.
Experiment [19] concerns the target Cyclin-dependent kinase 2/cyclin E1 (Homo sapiens) (UniProt P24864+P24941). Kind of experiment: Ratio of roscovitine IC50 to compound IC50 for recombinant CDK2/cyclin E (unknown origin). The format is protein-complex assay.
Experiment [20] has as its target Cyclin-dependent kinase 1/cyclin B1 (Homo sapiens) (UniProt P06493+P14635). The experiment can be described thus: Ratio of roscovitine IC50 to compound IC50 for recombinant CDK1/cyclin B (unknown origin). The format is protein-complex assay.
The test system of experiment [21] is MCF7. Kind of experiment: Cytotoxicity against human MCF7 cells assessed as inhibition of cell viability after 72 hrs by calcien AM dye based fluorescence analysis. The class given is functional. The settings on record: MCF7, 72 h. In a few lines:
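MCF7 cells grown in DMEM with 10% FBS, 2 mM glutamine, penicillin and streptomycin at 37 °C and 5% CO2. About 10,000 cells per well, left 4 h, then a concentration range added in triplicate, DMSO ≤0.5% final. After 72 h, 1 µg/ml calcein AM (final) for 1 h; fluorescence read at 485/538 nm. Viability given as % of control; IC50 read graphically from dose-response curves; mean of ≥3 independent experiments.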

In experiment [22] the target is Cyclin-dependent kinase 1/cyclin B1 (Homo sapiens, UniProt P06493). The experiment can be described thus: Inhibition of recombinant CDK1/cyclin B (unknown origin) using histone H1 as substrate in presence of [gamma-33P]ATP. The format is protein-complex assay.

Chain of Mitogen-activated protein kinase 1 (Homo sapiens) (P28482 whole entry): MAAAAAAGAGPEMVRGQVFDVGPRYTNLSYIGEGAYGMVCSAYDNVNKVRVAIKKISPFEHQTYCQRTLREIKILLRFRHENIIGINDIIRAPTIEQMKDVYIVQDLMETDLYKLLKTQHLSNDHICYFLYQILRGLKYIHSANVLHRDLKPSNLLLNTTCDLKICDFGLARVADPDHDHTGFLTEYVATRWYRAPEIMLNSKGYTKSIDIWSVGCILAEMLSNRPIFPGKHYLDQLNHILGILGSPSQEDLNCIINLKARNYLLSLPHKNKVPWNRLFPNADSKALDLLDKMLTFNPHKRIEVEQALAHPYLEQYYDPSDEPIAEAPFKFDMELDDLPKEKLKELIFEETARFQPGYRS
Chain of MAP kinase-interacting serine/threonine-protein kinase 2 (Homo sapiens) (Q9HBH9 whole entry, looked up): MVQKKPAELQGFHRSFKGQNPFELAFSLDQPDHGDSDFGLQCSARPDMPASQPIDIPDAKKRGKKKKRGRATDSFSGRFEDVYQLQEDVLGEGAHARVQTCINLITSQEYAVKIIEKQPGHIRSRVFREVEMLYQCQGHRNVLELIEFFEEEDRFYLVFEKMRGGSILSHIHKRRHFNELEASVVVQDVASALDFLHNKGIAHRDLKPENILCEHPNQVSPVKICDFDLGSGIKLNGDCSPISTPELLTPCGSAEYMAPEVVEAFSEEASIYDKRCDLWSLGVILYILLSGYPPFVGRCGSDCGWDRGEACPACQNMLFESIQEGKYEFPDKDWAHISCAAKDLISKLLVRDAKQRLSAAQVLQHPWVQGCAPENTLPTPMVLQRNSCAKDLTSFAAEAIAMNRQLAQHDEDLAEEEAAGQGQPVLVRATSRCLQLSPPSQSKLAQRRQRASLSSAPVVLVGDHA
Chain of Dual specificity mitogen-activated protein kinase kinase 6 (Homo sapiens) (P52564 whole entry): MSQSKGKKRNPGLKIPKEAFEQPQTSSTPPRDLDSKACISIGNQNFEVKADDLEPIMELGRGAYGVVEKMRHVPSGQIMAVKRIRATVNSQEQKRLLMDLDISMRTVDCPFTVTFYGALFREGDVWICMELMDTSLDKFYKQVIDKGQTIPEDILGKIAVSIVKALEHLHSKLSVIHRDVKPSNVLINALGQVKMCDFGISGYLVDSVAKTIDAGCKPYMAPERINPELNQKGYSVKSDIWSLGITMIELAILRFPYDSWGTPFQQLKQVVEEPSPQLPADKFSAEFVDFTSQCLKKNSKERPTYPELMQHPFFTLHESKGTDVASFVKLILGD
Chain of Serine/threonine-protein kinase 3 (Homo sapiens) (Q13188 whole entry): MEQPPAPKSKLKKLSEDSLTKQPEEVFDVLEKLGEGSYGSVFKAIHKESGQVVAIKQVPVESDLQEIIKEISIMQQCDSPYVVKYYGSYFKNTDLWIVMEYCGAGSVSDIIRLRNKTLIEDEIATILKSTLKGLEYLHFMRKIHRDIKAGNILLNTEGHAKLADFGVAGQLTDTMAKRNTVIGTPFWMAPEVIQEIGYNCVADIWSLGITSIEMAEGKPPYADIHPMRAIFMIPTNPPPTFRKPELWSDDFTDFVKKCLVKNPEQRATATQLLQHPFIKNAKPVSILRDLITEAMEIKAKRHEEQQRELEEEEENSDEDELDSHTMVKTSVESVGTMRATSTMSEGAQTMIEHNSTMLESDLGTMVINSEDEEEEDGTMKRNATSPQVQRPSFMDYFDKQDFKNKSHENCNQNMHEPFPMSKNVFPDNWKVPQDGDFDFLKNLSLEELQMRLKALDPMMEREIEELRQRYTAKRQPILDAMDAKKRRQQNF
Chain of RAC-beta serine/threonine-protein kinase (Homo sapiens) (P31751 whole entry): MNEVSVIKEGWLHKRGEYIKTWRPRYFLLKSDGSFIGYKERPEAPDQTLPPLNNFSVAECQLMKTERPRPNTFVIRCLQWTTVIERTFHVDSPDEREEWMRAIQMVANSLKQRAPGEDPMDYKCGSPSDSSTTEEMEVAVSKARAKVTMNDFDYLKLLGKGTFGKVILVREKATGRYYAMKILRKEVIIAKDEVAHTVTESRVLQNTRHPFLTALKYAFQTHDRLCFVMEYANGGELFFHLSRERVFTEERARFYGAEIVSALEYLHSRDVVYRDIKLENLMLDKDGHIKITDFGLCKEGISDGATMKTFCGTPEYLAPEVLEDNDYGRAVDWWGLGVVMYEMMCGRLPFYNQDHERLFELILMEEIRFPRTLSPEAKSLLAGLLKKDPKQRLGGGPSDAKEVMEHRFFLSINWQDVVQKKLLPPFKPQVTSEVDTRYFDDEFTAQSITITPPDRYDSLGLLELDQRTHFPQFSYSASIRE
Chain of MAP kinase-activated protein kinase 3 (Homo sapiens) (Q16644 whole entry, looked up): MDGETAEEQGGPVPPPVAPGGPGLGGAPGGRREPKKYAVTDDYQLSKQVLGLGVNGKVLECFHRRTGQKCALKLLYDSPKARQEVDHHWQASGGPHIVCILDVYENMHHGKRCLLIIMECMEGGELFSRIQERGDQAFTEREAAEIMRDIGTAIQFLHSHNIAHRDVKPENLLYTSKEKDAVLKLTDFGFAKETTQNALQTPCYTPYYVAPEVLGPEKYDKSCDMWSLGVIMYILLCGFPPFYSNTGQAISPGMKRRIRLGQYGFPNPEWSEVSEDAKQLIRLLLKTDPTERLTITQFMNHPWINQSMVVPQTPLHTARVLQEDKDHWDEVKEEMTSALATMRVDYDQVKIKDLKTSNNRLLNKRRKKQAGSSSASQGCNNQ
Chain of Serine/threonine-protein kinase 33 (Homo sapiens) (Q9BYT3 whole entry, looked up): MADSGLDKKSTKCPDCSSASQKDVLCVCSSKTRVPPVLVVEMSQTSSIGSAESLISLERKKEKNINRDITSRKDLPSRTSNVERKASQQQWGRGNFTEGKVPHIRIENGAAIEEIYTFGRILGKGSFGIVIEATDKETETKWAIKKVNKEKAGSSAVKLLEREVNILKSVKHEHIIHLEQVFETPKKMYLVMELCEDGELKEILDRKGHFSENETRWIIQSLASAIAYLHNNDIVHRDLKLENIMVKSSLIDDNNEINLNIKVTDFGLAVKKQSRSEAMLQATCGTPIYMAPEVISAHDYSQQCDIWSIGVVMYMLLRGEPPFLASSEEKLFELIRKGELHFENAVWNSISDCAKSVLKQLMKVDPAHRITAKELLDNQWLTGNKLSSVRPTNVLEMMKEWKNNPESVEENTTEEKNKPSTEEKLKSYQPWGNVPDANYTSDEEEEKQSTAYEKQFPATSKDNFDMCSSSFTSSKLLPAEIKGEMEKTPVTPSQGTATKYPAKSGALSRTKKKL

Consider `CC[C@@H](CO)Nc1nc(NC(=N)N)c2ncn(C(C)C)c2n1`, for which the Activity in [1] was 12%; in experiment [2], 43%; in experiment [3], 122%; in experiment [4] it was 88%; in experiment [5], 96%; in experiment [6], 78%. For the same compound, the Activity in [7] was found to be 80%; in [8], 5%; in [9] it was 11%; in experiment [10], 15%; in experiment [11], 32%; in [12], 13%. Besides, the Activity in [13] turned out to be 9%; in [14], 103%; in [15], 94%; in [16], 36%; in [17], 48%. Moreover, the “Ratio IC50” value in [18] is greater than 10; in experiment [19], 4.6; in experiment [20] it was 2.7. The half-inhibitory concentration (IC50) (in general, the concentration at which inhibition is half-maximal) in experiment [21] came out at 1600 nM; in experiment [22], 900 nM.

In the case of `CC[C@H](CO)Nc1nc(NC(=N)N)c2ncn(C(C)C)c2n1`, the Activity in experiment [1] was 14%; in experiment [2], 35%; in [3], 119%; in experiment [4], 72%; in experiment [5], 91%; in experiment [6], 80%. The Activity is 96% in experiment [7]; 10% in [8]; 15% in experiment [9]; 32% in experiment [10]; 40% in [11]; 7% in experiment [12]. In addition, the Activity was 11% in [13]; 111% in [14]; 94% in [15]; 54% in experiment [16]; 53% in experiment [17]. Moreover, the figures for the IC50 in [21] and in [22] were 4500 nM and 2100 nM, respectively.

The record behind these values is ChEMBL document CHEMBL2331324, “Synthesis and biological evaluation of guanidino analogues of roscovitine” (Eur J Med Chem, 2013).
